Assay results published in ChEMBL document CHEMBL2040767, “Development of Polar Adenosine A2A Receptor Agonists for Inflammatory Bowel Disease: Synergism with A2B Antagonists” (ACS Med Chem Lett, 2011).
pEC50, pKi: −log10 of the molar value.

Tests used:
[1] = biological target: T1, Adenosine receptor A2b (Rattus norvegicus) (UniProt P29276); assay: Antagonist activity at adenosine A2B receptor in Wistar rat ileum/jejunum segment assessed as reversal of TNBS-induced inhibition of Ach-induced contraction at 100 uM after 30 mins; assay type: functional, tissue-based; parameters: scale not given: the % may be the effect or the level left
T1 sequence (whole entry): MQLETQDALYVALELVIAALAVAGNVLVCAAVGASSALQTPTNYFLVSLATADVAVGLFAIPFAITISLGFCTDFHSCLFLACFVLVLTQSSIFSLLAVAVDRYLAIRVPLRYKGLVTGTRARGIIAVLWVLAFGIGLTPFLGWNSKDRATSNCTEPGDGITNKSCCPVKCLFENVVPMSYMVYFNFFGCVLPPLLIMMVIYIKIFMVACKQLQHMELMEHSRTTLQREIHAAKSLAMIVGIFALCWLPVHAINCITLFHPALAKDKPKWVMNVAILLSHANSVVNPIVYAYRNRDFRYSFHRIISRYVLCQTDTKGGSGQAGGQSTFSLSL
Method in brief: (§1)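 Ex vivo rat ileum/jejunum segments; contractions evoked by acetylcholine 1 mM, expressed as % of Ach contraction without drug (100%). Acute inflammation induced by TNBS 10 mM, with the A2B antagonist (1–100 μM) preincubated alongside TNBS. Means ± SEM of seven experiments.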

[2] = biological target: T1, Adenosine receptor A2b (Rattus norvegicus); assay: Antagonist activity at adenosine A2B receptor in Wistar rat ileum/jejunum segment assessed as reversal of TNBS-induced inhibition of Ach-induced contraction at 10 uM after 30 mins; assay type: functional, tissue-based; parameters: scale not given: the % may be the effect or the level left; method in brief: as §1
[3] = biological target: T1, Adenosine receptor A2b (Rattus norvegicus); assay: Antagonist activity at adenosine A2B receptor in Wistar rat ileum/jejunum segment assessed as reversal of TNBS-induced inhibition of Ach-induced contraction after 30 mins; assay type: functional, tissue-based; method in brief: as §1
Adenosine receptor A2a [4] = biological target: T2, Adenosine receptor A2a (Rattus norvegicus, UniProt P30543); assay: Displacement of [3H]CGS21680 from adenosine A2A receptor in rat brain striatum; assay type: tissue-based
Adenosine receptor A1 [5] = biological target: T3, Adenosine receptor A1 (Homo sapiens, UniProt P30542); assay: Displacement of [3H]CCPA from human recombinant adenosine A1 receptor
T3 sequence (P30542 whole entry): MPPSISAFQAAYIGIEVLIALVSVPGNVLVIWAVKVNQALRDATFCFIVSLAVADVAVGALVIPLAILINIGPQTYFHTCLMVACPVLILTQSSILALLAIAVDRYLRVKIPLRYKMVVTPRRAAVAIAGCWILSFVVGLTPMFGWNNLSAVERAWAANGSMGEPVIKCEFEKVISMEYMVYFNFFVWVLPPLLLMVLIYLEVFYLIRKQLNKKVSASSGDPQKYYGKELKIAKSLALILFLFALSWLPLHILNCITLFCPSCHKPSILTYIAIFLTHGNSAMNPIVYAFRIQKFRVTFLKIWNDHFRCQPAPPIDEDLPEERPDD

Adenosine receptor A1 [6] = biological target: T4, Adenosine receptor A1 (Rattus norvegicus, UniProt P25099); assay: Displacement of [3H]CCPA from adenosine A1 receptor in rat brain cortex; assay type: tissue-based
T4 sequence (P25099 whole entry): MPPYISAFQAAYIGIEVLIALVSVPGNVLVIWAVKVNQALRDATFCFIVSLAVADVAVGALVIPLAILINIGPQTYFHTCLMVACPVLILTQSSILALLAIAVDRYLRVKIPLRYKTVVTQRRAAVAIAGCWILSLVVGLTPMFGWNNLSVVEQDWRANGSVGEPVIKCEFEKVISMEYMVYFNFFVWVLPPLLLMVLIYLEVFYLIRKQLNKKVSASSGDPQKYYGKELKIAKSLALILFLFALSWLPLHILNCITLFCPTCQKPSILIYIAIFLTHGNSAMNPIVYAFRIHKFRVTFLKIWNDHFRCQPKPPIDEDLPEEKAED

Adenosine receptor A2a [7] = biological target: T5, Adenosine receptor A2a (Homo sapiens, UniProt P29274); assay: Displacement of [3H]CGS21680 from human recombinant adenosine A2A receptor
Adenosine receptor A3 [8] = biological target: T6, Adenosine receptor A3 (Homo sapiens, UniProt P0DMS8); assay: Displacement of [3H]PSB-11 from human recombinant adenosine A3 receptor expressed in CHO cells; assay type: cell-based
T6 sequence (P0DMS8 whole entry): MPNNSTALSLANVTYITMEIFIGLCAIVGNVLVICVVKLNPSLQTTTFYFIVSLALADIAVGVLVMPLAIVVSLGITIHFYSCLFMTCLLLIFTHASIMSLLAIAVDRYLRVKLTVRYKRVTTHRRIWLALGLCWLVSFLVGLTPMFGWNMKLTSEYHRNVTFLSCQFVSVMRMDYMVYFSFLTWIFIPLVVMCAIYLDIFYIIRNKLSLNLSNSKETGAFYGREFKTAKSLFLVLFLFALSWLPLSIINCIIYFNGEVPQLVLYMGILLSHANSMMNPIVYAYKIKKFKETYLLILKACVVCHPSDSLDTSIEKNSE
Method in brief: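 Competition binding at human recombinant A3 receptor with [3H]PSB-11 as radioligand; Ki reported as mean ± SEM from three experiments.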

Adenosine receptor A2a [9] = biological target: T2, Adenosine receptor A2a; assay: Displacement of [3H]MSX-2 from adenosine A2A receptor in rat brain striatum; assay type: tissue-based
Adenosine receptor A2a [10] = biological target: T5, Adenosine receptor A2a; assay: Agonist activity at human adenosine A2A receptor expressed in CHO-K1 cells by cAMP accumulation assay; assay type: functional, cell-based
Adenosine receptor A2b = biological target: T7, Adenosine receptor A2b (Homo sapiens, UniProt P29275); assay: Displacement of [3H]PSB-603 from human recombinant adenosine A2B receptor expressed in CHO cells after 75 mins by liquid scintillation assay; assay type: cell-based
T7 sequence (P29275 whole entry): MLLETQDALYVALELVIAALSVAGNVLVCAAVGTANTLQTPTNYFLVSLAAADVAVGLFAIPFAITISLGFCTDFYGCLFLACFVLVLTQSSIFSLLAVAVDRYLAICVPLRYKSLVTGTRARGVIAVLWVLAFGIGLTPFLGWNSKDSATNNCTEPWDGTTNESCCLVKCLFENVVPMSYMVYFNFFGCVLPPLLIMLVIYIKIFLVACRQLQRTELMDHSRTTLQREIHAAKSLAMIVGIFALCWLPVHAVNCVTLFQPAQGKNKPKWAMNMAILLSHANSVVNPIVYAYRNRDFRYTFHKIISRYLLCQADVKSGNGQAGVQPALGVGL

Adenosine receptor A3 [11] = biological target: T6, Adenosine receptor A3; assay: Displacement of [3H]NECA from human recombinant adenosine A3 receptor

T2 sequence (P30543 whole entry): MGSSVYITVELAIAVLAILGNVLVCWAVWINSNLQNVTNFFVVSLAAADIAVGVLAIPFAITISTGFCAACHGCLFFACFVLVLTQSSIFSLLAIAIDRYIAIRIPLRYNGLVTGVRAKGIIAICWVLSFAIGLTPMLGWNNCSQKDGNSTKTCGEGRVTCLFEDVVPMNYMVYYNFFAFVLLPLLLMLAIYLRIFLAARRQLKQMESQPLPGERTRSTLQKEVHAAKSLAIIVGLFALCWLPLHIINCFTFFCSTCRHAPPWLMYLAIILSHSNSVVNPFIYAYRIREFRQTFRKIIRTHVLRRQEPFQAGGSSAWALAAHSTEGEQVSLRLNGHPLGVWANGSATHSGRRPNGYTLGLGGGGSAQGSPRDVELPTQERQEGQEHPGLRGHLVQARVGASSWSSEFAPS
T5 sequence (P29274 whole entry): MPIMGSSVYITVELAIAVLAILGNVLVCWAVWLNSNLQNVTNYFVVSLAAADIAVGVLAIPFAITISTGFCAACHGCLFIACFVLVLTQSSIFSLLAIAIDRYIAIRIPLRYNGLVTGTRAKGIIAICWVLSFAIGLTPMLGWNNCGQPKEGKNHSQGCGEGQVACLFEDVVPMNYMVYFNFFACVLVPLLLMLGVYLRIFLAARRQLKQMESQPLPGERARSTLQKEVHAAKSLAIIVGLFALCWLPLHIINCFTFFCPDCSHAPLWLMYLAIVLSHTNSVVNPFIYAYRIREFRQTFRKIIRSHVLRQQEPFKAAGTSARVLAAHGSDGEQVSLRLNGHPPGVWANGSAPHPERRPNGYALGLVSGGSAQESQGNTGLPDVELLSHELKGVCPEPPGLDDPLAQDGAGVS

Structure (SMILES)	Activity [1]	Activity [2]	Activity [3]	pKi (Adenosine receptor A2a [4])	pKi (Adenosine receptor A1 [5])	pKi (Adenosine receptor A1 [6])	pKi (Adenosine receptor A2a [7])	pKi (Adenosine receptor A3 [8])	pKi (Adenosine receptor A2a [9])	pEC50 (Adenosine receptor A2a [10])	pKi (Adenosine receptor A2b)	pKi (Adenosine receptor A3 [11])
CCCn1c(=O)[nH]c2nc(-c3ccc(S(=O)(=O)N4CCN(Cc5ccccc5)CC4)cc3)[nH]c2c1=O	86.1%	53.3%	Dose-dependent effect	–	–	–	–	–	–	–	–	–
Nc1nc(S(=O)(=O)CCc2ccc(S(=O)(=O)O)cc2)nc2c1ncn2[C@@H]1O[C@H](CO)[C@@H](O)[C@H]1O	–	–	–	< 5.00	6.26	5.74	< 5.00	< 5.00	–	–	–	–
Nc1nc(SCC(=O)O)nc2c1ncn2[C@@H]1O[C@H](CO)[C@@H](O)[C@H]1O	–	–	–	–	–	5.71	< 5.00	< 5.00	< 5.00	–	–	–
Nc1nc(SCCc2ccc(S(=O)(=O)O)cc2)nc2c1ncn2[C@@H]1O[C@H](CO)[C@@H](O)[C@H]1O	–	–	–	7.35	6.27	≤ 5.00	6.44	< 5.00	–	6.93	< 5.00	< 6.00
Nc1nc(SCCc2ccc(C(=O)O)cc2)nc2c1ncn2[C@@H]1O[C@H](CO)[C@@H](O)[C@H]1O	–	–	–	6.82	6.39	6.00	≤ 5.00	< 5.00	–	–	< 5.00	< 6.00
